Converted amounts (≈) assume the structure as drawn. The source made the active and inactive calls. Unless noted, the calls are words filed in the database; no cut-off is given here.
Assays:
[1] = tested on: Staphylococcus aureus; assay: Antibacterial activity against Staphylococcus aureus ATCC 49951 infected in CD1 mouse assessed as protection against bacterial infection administered 5 hrs post infection measured on day 5; assay type: functional
Method in brief: (§1)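 Mouse lethal systemic infection: ip injection of 1 × 10^8 cfu/mouse (10−100× minimal lethal dose), E. faecalis in 50% sterile rat fecal extract, S. aureus in 0.9% NaCl. Therapy by tail-vein bolus at several doses, six mice per group. Started immediately for E. faecalis; at 1 and 5 h post-inoculation for S. aureus.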

[2] = tested on: Enterococcus faecalis; assay: Antibacterial activity against Enterococcus faecalis ATCC 29212 by CLSI M07-A8 method; assay type: functional
Method in brief: (§2)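 Broth microdilution MIC run per CLSI M07-A8 (2009).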

[3] = tested on: Streptococcus pneumoniae; assay: Antibacterial activity against Streptococcus pneumoniae by CLSI M07-A8 method; assay type: functional, organism-based; method in brief: as §2
[4] = tested on: Staphylococcus aureus; assay: Antibacterial activity against GE2270-A-resistant Staphylococcus aureus harboring tufA G258D mutant gene by CLSI M07-A8 method; assay type: functional
[5] = tested on: Staphylococcus aureus; assay: Antibacterial activity against methicillin-resistant Staphylococcus aureus isolate A4.018 by CLSI M07-A8 method; assay type: functional
[6] = tested on: Enterococcus faecalis; assay: Antibacterial activity against Enterococcus faecalis isolate NB04025 infected in CD1 mouse assessed as protection against bacterial infection administered immediately after infection measured on day 5; assay type: functional; conditions: isolate NB04025, 120 h; method in brief: as §1
[7] = tested on: Streptococcus pyogenes; assay: Antibacterial activity against Streptococcus pyogenes ATCC BAA-595 by CLSI M07-A8 method; assay type: functional; method in brief: as §2
[8] = tested on: Escherichia coli; assay: Antibacterial activity against Escherichia coli S30 assessed as inhibition of protein synthesis after 2 hrs by luminescence analysis; conditions: S30, 2 h
[9] = tested on: Enterococcus faecium; assay: Antibacterial activity against Enterococcus faecium 7130724 by CLSI M07-A8 method; assay type: functional; method in brief: as §2
[10] = tested on: Staphylococcus aureus; assay: Bacteriostatic activity against Staphylococcus aureus ATCC 01001 infected in thigh of CD1 mouse assessed as prevention of colony formation at 80 mg/kg, po administered 2 hrs post infection measured after 24 hrs; assay type: functional, organism-based; parameters: dose 80 mg/kg
Method in brief: (§3)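 Female CD1 mice (21−25 g), made neutropenic with cyclophosphamide ip at 150 mg/kg (day −4) and 100 mg/kg (day −1). Left thigh infected im with 0.05 mL S. aureus ATCC 01001 (7.5 × 10^5 cfu/thigh), grown 16 h at 36 °C in cation-supplemented Mueller Hinton. Treatment given 2 h post-infection, four mice per group. At 12 or 24 h thighs were excised, homogenized in 0.9% NaCl, serially diluted and plated on blood agar for cfu.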

[11] = tested on: Staphylococcus aureus; assay: Bacteriostatic activity against Staphylococcus aureus ATCC 01001 infected in thigh of CD1 mouse assessed as prevention of colony formation at 80 mg/kg, po administered 2 hrs post infection measured after 12 hrs; assay type: functional, organism-based; parameters: dose 80 mg/kg; method in brief: as §3
[12] = Chemical stability of the compound in 15% v/v NaOH, 5% PEG-300, 0.9% saline, 55% v/v water at pH 7.2 to 7.8; assay type: physicochemical; conditions: buffer
[13] = tested on: Staphylococcus aureus; assay: Antibacterial activity against Staphylococcus aureus ATCC 01001 infected in thigh of CD1 mouse assessed as prevention of colony formation at 32 mg/kg, ip administered 2 hrs post infection measured after 24 hrs; assay type: functional, organism-based; parameters: dose 32 mg/kg; method in brief: as §3
[14] = tested on: Staphylococcus aureus; assay: Antibacterial activity against Staphylococcus aureus ATCC 01001 infected in thigh of CD1 mouse assessed as prevention of colony formation at 32 mg/kg, ip administered 2 hrs post infection measured after 12 hrs; assay type: functional, organism-based; parameters: dose 32 mg/kg; method in brief: as §3
[15] = tested on: Staphylococcus aureus; assay: Antibacterial activity against Staphylococcus aureus ATCC 01001 infected in thigh of CD1 mouse assessed as prevention of colony formation at 80 to 320 mg/kg, ip administered 2 hrs post infection measured after 12 hrs; assay type: functional, organism-based; method in brief: as §3
[16] = Plasma protein binding in Sprague-Dawley rat; assay type: ADME, cell-free; conditions: read-out: PPB
Method in brief: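 Rat plasma protein binding was determined in triplicate by rapid equilibrium dialysis. Samples were quantified by LC−MS/MS after acetonitrile precipitation with glyburide internal standard.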

[17] = Clearance in Sprague-Dawley rat at 25 mg/kg, iv bolus; assay type: ADME, organism-based; parameters: dose 25 mg/kg, route intravenous; conditions: in vivo
Method in brief: (§4)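 Male Sprague−Dawley rats (220−270 g, ~6−10 weeks) with dual jugular vein cannulae, fasted overnight and for 8 h post-dose, given iv bolus (N = 2 or 3). Blood was collected into K2EDTA tubes and plasma was obtained. Plasma was protein-precipitated with acetonitrile containing glyburide internal standard, then analysed by LC−MS/MS (C18, 0.1% formic acid water/acetonitrile gradient).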

[18] = tested on: Staphylococcus aureus; assay: Antibacterial activity against Staphylococcus aureus ATCC 01001 infected in thigh of CD1 mouse assessed as prevention of colony formation at 80 to 320 mg/kg, ip administered 2 hrs post infection measured after 24 hrs; assay type: functional, organism-based; method in brief: as §3
[19] = Clearance in Sprague-Dawley rat at 75 mg/kg, iv bolus; assay type: ADME, organism-based; parameters: dose 75 mg/kg, route intravenous; conditions: in vivo; method in brief: as §4
[20] = tested on: Staphylococcus aureus; assay: Bacteriostatic activity against Staphylococcus aureus ATCC 01001 infected in thigh of CD1 mouse assessed as prevention of colony formation at 80 mg/kg, ip administered 2 hrs post infection measured after 24 hrs; assay type: functional, organism-based; parameters: dose 80 mg/kg; method in brief: as §3
[21] = AUC in Sprague-Dawley rat at 75 mg/kg, iv bolus; assay type: ADME, organism-based; parameters: dose 75 mg/kg, route intravenous; conditions: plasma; method in brief: as §4
[22] = tested on: Rattus norvegicus; assay: Dose normalized AUC in Sprague-Dawley rat at 25 mg/kg, iv bolus; assay type: ADME, organism-based; parameters: dose 25 mg/kg, route intravenous; conditions: in vivo; method in brief: as §4
[23] = Clearance in Sprague-Dawley rat at 1 mg/kg, iv bolus; assay type: ADME, organism-based; parameters: dose 1 mg/kg, route intravenous; conditions: in vivo; method in brief: as §4
[24] = Cmax in Sprague-Dawley rat at 25 mg/kg, iv bolus; assay type: ADME, organism-based; parameters: dose 25 mg/kg, route intravenous; conditions: in vivo; method in brief: as §4
[25] = Volume of distribution at steady state in Sprague-Dawley rat at 1 mg/kg, iv bolus; assay type: ADME, organism-based; parameters: dose 1 mg/kg, route intravenous; conditions: in vivo, read-out: Vdss; method in brief: as §4
[26] = Volume of distribution at steady state in Sprague-Dawley rat at 25 mg/kg, iv bolus; assay type: ADME, organism-based; parameters: dose 25 mg/kg, route intravenous; conditions: in vivo, read-out: Vdss; method in brief: as §4
[27] = AUC in Sprague-Dawley rat at 25 mg/kg, iv bolus; assay type: ADME, organism-based; parameters: dose 25 mg/kg, route intravenous; conditions: plasma; method in brief: as §4
[28] = Cmax in Sprague-Dawley rat at 1 mg/kg, iv bolus; assay type: ADME, organism-based; parameters: dose 1 mg/kg, route intravenous; conditions: in vivo; method in brief: as §4
[29] = tested on: Rattus norvegicus; assay: Dose normalized AUC in Sprague-Dawley rat at 1 mg/kg, iv bolus; assay type: ADME, organism-based; parameters: dose 1 mg/kg, route intravenous; conditions: in vivo; method in brief: as §4
[30] = Volume of distribution at steady state in Sprague-Dawley rat at 75 mg/kg, iv bolus; assay type: ADME, organism-based; parameters: dose 75 mg/kg, route intravenous; conditions: in vivo, read-out: Vdss; method in brief: as §4
[31] = tested on: Rattus norvegicus; assay: Dose normalized AUC in Sprague-Dawley rat at 75 mg/kg, iv bolus; assay type: ADME, organism-based; parameters: dose 75 mg/kg, route intravenous; conditions: in vivo; method in brief: as §4
[32] = AUC in Sprague-Dawley rat at 1 mg/kg, iv bolus; assay type: ADME, organism-based; parameters: dose 1 mg/kg, route intravenous; conditions: plasma; method in brief: as §4
[33] = tested on: Staphylococcus aureus; assay: Bacteriostatic activity against Staphylococcus aureus ATCC 01001 infected in thigh of CD1 mouse assessed as prevention of colony formation at 40 mg/kg, ip administered 2 hrs post infection measured after 12 hrs; assay type: functional, organism-based; parameters: dose 40 mg/kg; method in brief: as §3
[34] = Oral bioavailability in Sprague-Dawley rat; assay type: ADME, organism-based; conditions: in vivo
[35] = tested on: Rattus norvegicus; assay: Cmax in Sprague-Dawley rat at 75 mg/kg, iv bolus; assay type: ADME, organism-based; parameters: dose 75 mg/kg, route intravenous; conditions: in vivo; method in brief: as §4

## CNC(=O)C[C@@H]1NC(=O)c2csc(n2)-c2ccc(-c3nc(NC(=O)CCCCC(=O)O)cs3)nc2-c2csc(n2)-c2csc(n2)[C@H]([C@@H](O)c2ccccc2)NC(=O)CNC(=O)c2nc(sc2COC)[C@H](C(C)C)NC(=O)c2nc1sc2C
[1]
  ED50: 10.5 mg/kg
[2]
  MIC: 0.06 µg/mL (≈ 0.049 µM)
[3]
  Activity: Active
[4]
  Activity: inactive
[5]
  MIC: 0.125 µg/mL (≈ 0.102 µM)
[6]
  ED50: 5.5 mg/kg
[7]
  MIC: 4 µg/mL (≈ 3.27 µM)
[8]
  IC50: 1200 nM
[9]
  MIC: 0.125 µg/mL (≈ 0.102 µM)

## CC(=O)NC[C@H]1CN(c2ccc(N3CCOCC3)c(F)c2)C(=O)O1
[10]
  Activity: Active
[11]
  Activity: Active

## CNC(=O)C[C@@H]1NC(=O)c2csc(n2)-c2ccc(-c3nc(NC(=O)O[C@H]4CC[C@H](C(=O)O)CC4)cs3)nc2-c2csc(n2)-c2csc(n2)[C@H]([C@@H](O)c2ccccc2)NC(=O)CNC(=O)c2nc(sc2COC)[C@H](C(C)C)NC(=O)c2nc1sc2C
[1]
  ED50: 4.3 mg/kg
[2]
  MIC: 0.06 µg/mL (≈ 0.0474 µM)
[3]
  Activity: Active
[12]
  Stability: > 1 weeks
[5]
  MIC: 0.125 µg/mL (≈ 0.0987 µM)
[6]
  ED50: 0.2 mg/kg
[7]
  MIC: 2 µg/mL (≈ 1.58 µM)
[9]
  MIC: 0.03 µg/mL (≈ 0.0237 µM)

## CCCCCCCCCC(=O)N[C@@H](Cc1c[nH]c2ccccc12)C(=O)N[C@H](CC(N)=O)C(=O)N[C@@H](CC(=O)O)C(=O)N[C@@H]1C(=O)NCC(=O)N[C@@H](CCCN)C(=O)N[C@@H](CC(=O)O)C(=O)N[C@H](C)C(=O)N[C@@H](CC(=O)O)C(=O)NCC(=O)N[C@H](CO)C(=O)N[C@@H]([C@H](C)CC(=O)O)C(=O)N[C@@H](CC(=O)c2ccccc2N)C(=O)O[C@@H]1C
[13]
  Activity: Active
[14]
  Activity: Active

## CNC(=O)C[C@@H]1NC(=O)c2csc(n2)-c2ccc(-c3nc(NC(=O)[C@H]4CC[C@H](C(=O)O)CC4)cs3)nc2-c2csc(n2)-c2csc(n2)[C@H]([C@@H](O)c2ccccc2)NC(=O)CNC(=O)c2nc(sc2COC)[C@H](C(C)C)NC(=O)c2nc1sc2C
[15]
  Activity: Active
[16]
  fraction unbound: < 0.01
[17]
  clearance: 1 mL/min/kg
[1]
  ED50: 5.2 mg/kg
[18]
  Activity: Active
[19]
  clearance: 0.4 mL/min/kg
[20]
  Activity: Active
[21]
  AUC: 2860 µM·h
[22]
  AUC/dose: 13.7 µM·h/mg/kg
[2]
  MIC: 0.06 µg/mL (≈ 0.048 µM)
[3]
  Activity: Active
[23]
  clearance: 6.7 mL/min/kg
[12]
  Stability: > 1 weeks
[24]
  Cmax: 320 µM
[5]
  MIC: 0.125 µg/mL (≈ 0.1 µM)
[6]
  ED50: 0.6 mg/kg
[7]
  MIC: 4 µg/mL (≈ 3.2 µM)
[25]
  Vd: < 0.1 L/kg
[26]
  Vd: < 0.1 L/kg
[27]
  AUC: 343 µM·h
[28]
  Cmax: 5 µM
[29]
  AUC/dose: 3 µM·h/mg/kg
[30]
  Vd: < 0.1 L/kg
[31]
  AUC/dose: 38.2 µM·h/mg/kg
[32]
  AUC: 3 µM·h
[33]
  Activity: Active
[9]
  MIC: 0.06 µg/mL (≈ 0.048 µM)
[34]
  bioavailability: < 0.1%
[35]
  Cmax: > 1000 µM

## CNC(=O)C[C@@H]1NC(=O)c2csc(n2)-c2ccc(-c3nc(NC(=O)C(F)(F)F)cs3)nc2-c2csc(n2)-c2csc(n2)[C@H]([C@@H](O)c2ccccc2)NC(=O)CNC(=O)c2nc(sc2COC)[C@H](C(C)C)NC(=O)c2nc1sc2C
[2]
  MIC: 1 µg/mL (≈ 0.839 µM)
[3]
  Activity: Active
[5]
  MIC: > 32 µg/mL
[7]
  MIC: > 32 µg/mL
[8]
  IC50: > 32000 nM
[9]
  MIC: 1 µg/mL (≈ 0.839 µM)

From ChEMBL document CHEMBL1921735, “Antibacterial optimization of 4-aminothiazolyl analogues of the natural product GE2270 A: identification of the cycloalkylcarboxylic acids” (J Med Chem, 2011)
